Experimental data of several laboratories.
Target: Serine/threonine-protein kinase TNNI3K (TNNI3K, Homo sapiens, UniProt Q59H18)
Sequence (Q59H18 1-835, as in one of the studies): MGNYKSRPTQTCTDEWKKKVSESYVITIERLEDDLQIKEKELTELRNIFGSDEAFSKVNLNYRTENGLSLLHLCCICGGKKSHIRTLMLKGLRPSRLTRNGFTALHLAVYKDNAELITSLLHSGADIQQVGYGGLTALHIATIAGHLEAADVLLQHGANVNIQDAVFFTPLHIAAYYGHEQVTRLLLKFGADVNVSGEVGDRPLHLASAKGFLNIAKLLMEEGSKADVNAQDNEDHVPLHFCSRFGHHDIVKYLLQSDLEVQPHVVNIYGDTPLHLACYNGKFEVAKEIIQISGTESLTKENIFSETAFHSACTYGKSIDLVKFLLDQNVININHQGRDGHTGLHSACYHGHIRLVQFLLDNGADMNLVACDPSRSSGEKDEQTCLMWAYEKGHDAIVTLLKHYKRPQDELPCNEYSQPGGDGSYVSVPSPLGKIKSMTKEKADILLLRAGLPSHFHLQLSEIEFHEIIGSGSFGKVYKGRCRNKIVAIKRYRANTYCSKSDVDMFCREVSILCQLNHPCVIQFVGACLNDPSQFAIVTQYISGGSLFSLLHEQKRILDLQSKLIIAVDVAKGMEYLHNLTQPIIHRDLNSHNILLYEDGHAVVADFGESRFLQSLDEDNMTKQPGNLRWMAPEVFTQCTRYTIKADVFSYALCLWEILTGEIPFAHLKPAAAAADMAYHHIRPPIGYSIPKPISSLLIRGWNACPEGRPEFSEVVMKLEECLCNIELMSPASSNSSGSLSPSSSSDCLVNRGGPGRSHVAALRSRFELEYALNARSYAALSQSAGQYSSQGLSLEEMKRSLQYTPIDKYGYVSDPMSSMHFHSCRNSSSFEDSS

| Compound | assay | conditions | remaining binding [%] |
| --- | --- | --- | --- |
| COc1ccnn2ncc(-c3ccnc(N(C)C)n3)c12 | binding | 1 µM | 93 |
| CCOC(=O)c1cc2cc(-c3cc(C(=O)NCc4ccc(C(=O)O)cc4)nn3C)ccc2[nH]1 | cell-free assay, competition with immobilised ligand | 0.1 µM | 100 |
| COc1ncc2cc3ccccc3nc2c1C#N | cell-free assay, competition with immobilised ligand | 5 µM | 100 |
| CN(C)c1ncc(F)c(-c2cnn3ncccc23)n1 | binding | 1 µM | 100 |
| CS(=O)(=O)N1CCCC(NC(=O)[C@H](CCC2CCCCC2)NC(=O)c2ccc(CNc3ncnc4c3nnn4-c3ccccc3)cc2)C1 (stereo partly shown) | cell-free assay, competition with immobilised ligand | 0.1 µM | 63 |
| Cc1cnn2ncc(-c3ccnc(N(C)C)n3)c2c1 | binding | 1 µM | 100 |
| Cc1cnc(Nc2ccc(C(=O)N3CCC(N4CCCC4)CC3)cc2)nc1-c1cc2ccccc2s1 | binding, competition with immobilised ligand | 1 µM | 31 |
| CNC(=O)[C@@H]1CC[C@@H](n2c(-c3ccc4cnccc4c3)nc3ccc(C(=O)NCc4cccc(C(N)=O)c4)cc32)C1 | binding, competition with immobilised ligand | 1 µM | 100 |
| C[C@@H](c1ccc(-n2cnc3c(N)ncnc32)cc1)N1CCc2nn(C)c(Cc3ccccc3)c2C1=O | binding, competition with immobilised ligand | 0.1 µM | 88 |
| COc1cnc(Nc2cccc(S(N)(=O)=O)c2)nc1N1CCN(c2ccccc2)CC1 | binding, competition with immobilised ligand | 1 µM | 96 |
| O=C(Nc1c[nH]nc1C(=O)NC1CCNCC1)c1cc(F)cc(F)c1 | binding, competition with immobilised ligand | 1 µM | 95 |
| N[C@H]1CCN(c2nccc(-c3cnn4ncccc34)n2)C1 | binding | 1 µM | 100 |
| Cc1nc(N2CC[C@@H](O)C2)ncc1-c1cc(C(F)(F)F)cc2[nH]ncc12 | cell-free assay, competition with immobilised ligand | 1 µM | 87 |
| C=CC(=O)N1CCC(C(=O)NCC(=O)N2CCN(c3nc(-c4cnc(N)nc4C(F)F)nc(N4CCOCC4)n3)CC2)CC1 | binding, competition with immobilised ligand | 1 µM | 100 |
| Nc1cnc(N2CCc3cc(S(=O)(=O)Nc4c(F)cc(Cl)cc4F)cc(N4CCCC4=O)c32)nc1 | binding, competition with immobilised ligand | 1 µM | 49 |
| F[C@@H]1CCN(c2nccc(-c3cnn4ncccc34)n2)C1 | binding | 1 µM | 100 |
| COc1ccc2c(O[C@@H]3C[C@H]4C(=O)N[C@]5(C(=O)O)CC5/C=C\CCCCC[C@H](NC(=O)OC5CCCC5)C(=O)N4C3)cc(-c3csc(NC(=O)C(C)C)n3)nc2c1C (stereo partly shown) | cell-free assay, competition with immobilised ligand | 1 µM | 100 |
| C[C@@H]1CCN(c2nccc(-c3cnn4ncccc34)n2)C1 | binding | 1 µM | 100 |
| O=C(NCCCN1CCOCC1)c1ccc(Nc2nccc(-c3cc4ccccc4s3)n2)cc1 | binding, competition with immobilised ligand | 1 µM | 70 |
| COc1ccc2cc(OCC3(C(=O)O)CN(C(=O)c4ccc(F)cc4)C3)ccc2c1 | cell-free assay, competition with immobilised ligand | 1 µM | 100 |
| O=C(c1ccc(Nc2ncc(Cl)c(-c3cc4ccccc4s3)n2)cc1)N1CCC(N2CCCC2)CC1 | binding, competition with immobilised ligand | 1 µM | 50 |
| CCCCN(CCCC)C(=O)CN1C[C@H](c2cc(OC)c3c(c2)OCO3)[C@@H](C(=O)O)[C@@H]1CC(C)(C)CCC | cell-free assay, competition with immobilised ligand | 1 µM | 100 |
